The source made the active and inactive calls. The calls are words filed in the database; no cut-off is given here.
Assays:
MDA-MB-231 [1] = assay: […] in human MDA-MB-231 cells assessed as induction of LC3-II accumulation at 2 umol/L for 48 hrs by Western blot analysis; assay type: functional, cell-based; conditions: dose 2.0 µmol/L
MDA-MB-231 [2] = assay: Induction of autophagy in human MDA-MB-231 cells assessed as induction of LC3-II accumulation at 10 umol/L for 48 hrs by Western blot analysis; conditions: dose 10.0 µmol/L
HepG2 [3] = assay: Anticancer activity in human HepG2 cells assessed as inhibition of EZH2 expression measured after 24 hrs by Western blot analysis; assay type: functional, cell-based; conditions: dose 2.5-10 µmol/L
Outline: (§1)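 HepG2 cells given 2.5–10 μmol/l sorafenib for 24 h; whole-cell lysates immunoblotted for EZH2, LC3B and GAPDH, with ECL detection.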

HepG2 [4] = assay: Induction of autophagy in human HepG2 cells assessed as accumulation of LC3-II at 10 umol/L measured after 24 hrs by Western blot analysis; assay type: functional, cell-based; conditions: dose 10.0 µmol/L; outline: as §1
MDA-MB-231 [5] = assay: Induction of apoptosis in human MDA-MB-231 cells assessed as cleavage of caspase-3 at 0.75 umol/L incubated for 72 hrs by Western blot analysis; assay type: functional, cell-based; conditions: dose 0.75 µmol/L
MDA-MB-231 [6] = assay: […] in human MDA-MB-231 cells assessed as induction of LC3-II accumulation at 1 umol/L for 48 hrs by Western blot analysis; assay type: functional, cell-based; conditions: dose 1.0 µmol/L
MDA-MB-231 [7] = assay: Induction of apoptosis in human MDA-MB-231 cells assessed as cleavage of PARP at 0.75 umol/L incubated for 72 hrs by Western blot analysis; assay type: functional, cell-based; conditions: dose 0.75 µmol/L

Compound: O=C(CCCCCCC(=O)Nc1ccccc1)NO
- Activity (MDA-MB-231 [1]): Active

Compound: COc1cc([C@@H]2c3cc4c(cc3[C@@H](O[C@@H]3O[C@@H]5CO[C@@H](C)O[C@H]5[C@H](O)[C@H]3O)[C@H]3COC(=O)[C@H]23)OCO4)cc(OC)c1O
- Activity (MDA-MB-231 [2]): Active

Compound: CNC(=O)c1cc(Oc2ccc(NC(=O)Nc3ccc(Cl)c(C(F)(F)F)c3)cc2)ccn1
- inhibition (HepG2 [3]): Active
- Activity (HepG2 [4]): Active

Compound: COc1cccc2c1C(=O)c1c(O)c3c(c(O)c1C2=O)C[C@@](O)(C(=O)CO)C[C@@H]3O[C@H]1C[C@H](N)[C@H](O)[C@H](C)O1
- Activity (MDA-MB-231 [5]): Active
- Activity (MDA-MB-231 [6]): Active
- Activity (MDA-MB-231 [7]): Active

Reference: ChEMBL document CHEMBL5712884, “S-Adenosyl-L-methionine-competitive inhibitors of the histone methyltransferase EZH2 induce autophagy and enhance drug sensitivity in cancer cells” (Anticancer Drugs, 2015)
